# Test results as given in ChEMBL document CHEMBL4706480, “Pyridin-2(1H)one derivatives: A possible new class of therapeutics for mechanical allodynia” (Eur J Med Chem, 2020).
# Active and inactive are the calls of the source. The calls are words filed in the database; no cut-off is given here.
# Experiments:
# [1] = test system: Rattus norvegicus; assay: Anti-allodynic activity in complete freund's adjuvant-induced rat inflammatory pain model assessed as inflammatory mechanical allodynia pretreated at 100 uM intra-cisternally administerd 30 min before CFA injection; format: functional, organism-based
# Procedure, shortened: (§1)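 Rats briefly anesthetized (<2 min, 2% isoflurane by mask), given intracisternal 5 μL compound (100 μM) or vehicle (saline + 1% DMSO) 30 min before subcutaneous CFA (25 μL, 2.5 mg/kg) into right vibrissa pad. Static mechanical allodynia tested with 6-g von Frey filament on face every 15 or 30 min over 120 min; allodynic score 0–4 (Vos). n=4–6 rats.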
# [2] = molecular target: Protein kinase C gamma type (Homo sapiens) (UniProt P05129); assay: Inhibition of PKC-gamma (unknown origin) assessed as residual activity at 10 uM
# [3] = test system: Rattus norvegicus; assay: Anti-allodynic activity in complete freund's adjuvant-induced rat inflammatory pain model assessed as inflammatory mechanical allodynia pretreated at 100 uM intra-cisternally administerd 30 min before CFA injection measured 120 min after CFA injection relative to control; format: functional; details: 0.5 h; procedure, shortened: as §1
# [4] = test system: Rattus norvegicus; assay: Anti-allodynic activity in complete freund's adjuvant-induced rat inflammatory pain model assessed as inflammatory mechanical allodynia pretreated at 0.15 ug intra-cisternally administerd 30 min before CFA injection relative to control; format: functional; details: dose 0.15 µg, 0.5 h; procedure, shortened: as §1
# [5] = test system: Rattus norvegicus; assay: Anti-allodynic activity in constriction injury-induced rat neuropathic mechanic allodynia model assessed as inflammatory mechanical allodynia at 0.17 ug intra-cisternally administered on day 14 after injury; format: functional, organism-based; details: dose 0.17 µg, in the assay text read “static mechanical allodynia” for “inflammatory mechanical allodynia”
# Procedure, shortened: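 Neuropathic model: infraorbital nerve chronic constriction (two loose 4/0 chromic catgut ligatures 1 mm apart, chloral hydrate 400 mg/kg i.p. anesthesia). On day 14, once stable allodynia present, intracisternal 5 μL compound (100 μM) or vehicle (saline + 1% DMSO) under brief isoflurane. Face stimulated with 6-g von Frey filament; allodynic score 0–4; n=5/group; mean ± s.e.m.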
# [6] = molecular target: Mitogen-activated protein kinase 14 (Homo sapiens) (UniProt Q16539); assay: Inhibition of p38alpha MAPK (unknown origin) assessed as residual activity at 10 uM
# [7] = test system: Rattus norvegicus; assay: Anti-allodynic activity in complete freund's adjuvant-induced rat inflammatory pain model assessed as inflammatory mechanical allodynia pretreated at 0.17 ug intra-cisternally administerd 30 min before CFA injection relative to control; format: functional; details: dose 0.17 µg, 0.5 h; procedure, shortened: as §1
# Mitogen-activated protein kinase 14 (Homo sapiens), sequence (Q16539 whole entry): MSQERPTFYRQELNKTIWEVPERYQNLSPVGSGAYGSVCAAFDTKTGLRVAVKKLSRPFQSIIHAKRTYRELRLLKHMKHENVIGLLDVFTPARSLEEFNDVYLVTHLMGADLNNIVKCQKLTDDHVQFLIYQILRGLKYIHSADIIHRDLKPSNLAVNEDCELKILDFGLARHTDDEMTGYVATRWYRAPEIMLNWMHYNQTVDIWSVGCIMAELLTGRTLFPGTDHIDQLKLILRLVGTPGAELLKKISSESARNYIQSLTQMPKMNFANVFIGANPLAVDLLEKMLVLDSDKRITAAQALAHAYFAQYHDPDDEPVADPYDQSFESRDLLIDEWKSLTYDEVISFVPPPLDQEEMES
Activity [2],SMILES,inhibition [1],also measured
,Cc1ccc(-c2cc(Nc3ccccc3)c[nH]c2=O)cc1,Active,
,NC(=O)c1ccccc1-c1cc(Nc2ccccc2)c[nH]c1=O,Active,
,NC(=O)c1ccc(-c2cc(Nc3ccccc3)c[nH]c2=O)cc1,Active,
> 85%,O=c1[nH]cc(Nc2ccccc2)cc1-c1ccc(F)cc1,Active,
,CC(=O)c1cccc(-c2cc(Nc3ccccc3)c[nH]c2=O)c1,Active,
,O=c1[nH]cc(Nc2ccccc2)cc1-c1ccccc1Cl,Active,
,O=c1[nH]cc(Nc2ccccc2)cc1-c1ccc(OC(F)(F)F)cc1,Active,
,O=c1[nH]cc(Nc2ccccc2)cc1-c1ccnc2ccccc12,Active,
,CCOC(=O)c1ccccc1-c1cc(Nc2ccccc2)c[nH]c1=O,Active,
,O=c1[nH]cc(Nc2ccccc2)cc1-c1cccc(Cl)c1,Active,
,O=c1[nH]cc(Nc2ccccc2)cc1-c1ccc(F)cc1F,Active,
> 85%,O=c1[nH]cc(Nc2ccccc2)cc1-c1cncnc1,Active,
> 85%,O=c1[nH]cc(Nc2ccccc2)cc1-c1ccncc1,Active,inhibition in vivo at 100 µM [3]: 90%
> 85%,O=c1[nH]cc(Nc2ccccc2)cc1-c1c[nH]c2ccccc12,,
> 85%,O=c1[nH]cc(Nc2ccccc2)cc1-c1ccccc1,Active,
> 85%,O=c1[nH]cc(Nc2ccccc2)cc1-c1cccc2cnccc12,,
,COC(=O)c1ccc(-c2cc(Nc3ccccc3)c[nH]c2=O)cc1,Active,
,O=c1[nH]cc(Nc2ccccc2)cc1-c1cccc2[nH]ccc12,Active,inhibition (INH) [4]: 98%
,O=c1[nH]cc(Nc2ccccc2)cc1-c1ccccc1Br,Active,inhibition [5]: Active; Activity [6]: 19%; inhibition (INH) [7]: 99%
,O=c1[nH]cc(Nc2ccccc2)cc1-c1ccc(O)cc1,Active,
,O=c1[nH]cc(Nc2ccccc2)cc1-c1ccc(C(F)(F)F)cc1,Active,
,O=c1[nH]cc(Nc2ccccc2)cc1-c1ccccc1[N+](=O)[O-],Active,
> 85%,O=c1[nH]cc(Nc2ccccc2)cc1-c1cccc2cccnc12,Active,
